# Shown are actives, neighbours in structure and some others; about 3.7% of the full set was active somewhere.
# NS3 helicase inh = HCV NS3 helicase inhibition. NS3 helicase DNA unwinding, Cy5 molecular beacon fluorescence. inhibition, % at 10.9 µM. actives 0.56% (n = 290,000). AID 1800;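 active = inhibition above the mean of all tested compounds plus 3 SD, set per campaign, cut at about 35% in these data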
#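 Test system: hepatitis C virus NS3 helicase domain fragment enzyme. Also added: annealed dual-labelled DNA beacon duplex, ATP-started. Timing: 60 min unwinding reaction at 25 °C after ATP addition. Technique: Cy5 fluorescence. Measure: % inhibition of unwinding.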
# core dimer inh = blocks dimerization of HCV core protein; actives 0.33% (n = 300,000); AID 1899; TR-FRET GST/Flag-core106 dimerization, 1536-well; inhibition, % at 5 µM;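 active = inhibition above the mean of all tested compounds plus 3 SD, set per screening campaign, cut at about 45% in these data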
#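 Test system: GST/Flag-tagged HCV core106 proteins; Medium: KF-containing HEPES buffer, pH 7.45, DTT, CHAPS, BSA; Times: compound-protein-antibody incubation 4 h at 22.5 °C; Detection: TR-FRET 671 and 617 nm emission; Benchmarks: wells lacking GST-core106 and wells with excess unlabelled core106.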
# TAAR1 antagonist = human TAAR1 antagonism; Q96RJ0; CHO RD-HGA16 TAAR1, Fluo-8 calcium fluorescence, antagonist; inhibition, % at 3 µM; actives 1.5% (n = 360,000); AID 624466;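 active = inhibition above a per-plate cutoff, the mean inhibition of test compounds on that plate plus 3 SD, cut at about 49% in these data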
# Target sequence (Q96RJ0 whole entry, looked up): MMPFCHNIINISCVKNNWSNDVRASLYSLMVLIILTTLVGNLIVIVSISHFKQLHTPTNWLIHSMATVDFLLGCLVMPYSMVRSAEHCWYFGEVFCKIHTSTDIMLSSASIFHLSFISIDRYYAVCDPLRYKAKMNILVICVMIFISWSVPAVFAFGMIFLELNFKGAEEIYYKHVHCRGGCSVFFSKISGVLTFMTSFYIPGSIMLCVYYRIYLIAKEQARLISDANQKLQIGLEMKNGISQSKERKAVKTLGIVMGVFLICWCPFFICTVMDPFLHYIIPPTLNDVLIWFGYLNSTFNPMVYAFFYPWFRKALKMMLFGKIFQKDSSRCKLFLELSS
#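 test system = CHO RD-HGA16 cells bearing hTAAR1 | replication = singlicate | controls = DMSO-only wells and EC80 β-PEA-stimulated wells | reagent = EC80 β-phenethylamine stimulus | read-out basis = percent inhibition of PEA-evoked calcium signal, max/basal emission ratio | schedule = seeding 17-24 h prior, 75-min 37 °C, 30-min RT dye loading | signal = kinetic Fluo-8 calcium fluorescence measurement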
# TAAR1 ag = human TAAR1 agonism; Q96RJ0; CHO RD-HGA16 TAAR1, Fluo-8 calcium fluorescence; vehicle wells 0%, saturating PEA agonist 100%; activation, % at 3 µM; actives 0.99% (n = 360,000);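 active = activation above the mean activation of all test compounds in the run plus 3 SD, cut at about 38% in these data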
#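 test system = CHO RD-HGA16 cells carrying human TAAR1 plus Gα16 | schedule = 17-24 h seeding, 75 min 37 °C dye, 30 min RT | compound dosing = 3 µM single concentration | control set = DMSO and PEA EC100 | replicates = n 1 | signal = Fluo-8 fluorescence, 5 s baseline then 140 s kinetic read | measure = percent activation vs PEA EC100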
# rCAG RNA binder = molecules binding r(CAG) RNA repeats. actives 1.3% (n = 370,000). inhibition, % at 3 µM. r(CAG) RNA repeat, TO-PRO-1 dye displacement fluorescence;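 active = inhibition above the plate cutoff, the mean of all test compounds on that plate plus 3 SD, cut at about 35% in these data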;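 also: higher means more dye released from RNA so lower well fluorescence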
# rCAG bind conf = r(CAG) RNA repeat binding, confirmation; actives 70% (n = 4,300); shares compounds with rCAG RNA binder; inhibition, % at 3 µM; TO-PRO-1 dye displacement fluorescence; AID 652065;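 active = inhibition above a per-plate cutoff, the mean inhibition of sample wells plus 3 SD, cut at about 35% in these data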;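 also: loss of TO-PRO-1 fluorescence as compound displaces dye from 1x1 AA loop RNA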
# DNA CAG counter = DNA CAG dye complex inhibition counter-screen; shares compounds with rCAG RNA binder; d(CAG) DNA oligo TO-PRO-1 dye displacement, fluorescence; inhibition, % at 3 µM; actives 94% (n = 4,300); AID 652068;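 active = inhibition above its plate's cutoff, the mean test-well inhibition plus 3 SD, cut at about 4.8% in these data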;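 also: hits displace the dye from DNA and so lower well fluorescence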
# Hits are given with their value; - = inactive; . = no result given.
SMILES,NS3 helicase inh,core dimer inh,TAAR1 antagonist,TAAR1 ag,rCAG RNA binder,rCAG bind conf,DNA CAG counter
COc1ccc(CCN2CC(=O)N3CCc4ccc(N5CCOCC5)cc4C3CC2=O)cc1OC (stereo not drawn),.,.,-,-,-,.,.
Cc1cc(C)cc(N(CC(=O)Nc2ccc(Br)cc2)S(=O)(=O)c2c(C)[nH]c(=O)[nH]c2=O)c1,-,-,-,-,51,42,9.2
C=CCN1C(=O)c2n[nH]c(C(C)C)c2C1c1ccc(C)cc1 (stereo not drawn),.,.,-,-,-,.,.
C=CCCC(=O)N(Cc1ccccc1)c1ccccc1C(=O)Nc1cc(OC)ccc1OC,.,.,.,.,-,.,.
O=C(Nc1ccc(F)cc1F)Nc1ccc(F)cc1F,-,-,-,-,-,.,.
C#CCN1C(=O)[C@]2(NCCc3c2[nH]c2ccc(OC)cc32)c2cc(F)ccc21,.,.,.,.,-,.,.
O=C(NCc1ccccc1)[C@H]1CCCN1C(=O)[C@H]1CCCN1C(=O)c1cccc(Cl)c1,.,.,-,-,-,.,.
COc1ccc2nc(Nc3nc4cc5c(cc4s3)OCO5)sc2c1,-,-,-,-,44,-,20
C/C(=N/NC(=O)c1cc2ccccc2cc1O)c1ccco1,-,-,-,-,51,-,9.0
COc1ccc(S(=O)(=O)NC(=O)C2(C)CCN2C(=O)Cc2ccc(-c3ccccc3)cc2)cc1 (stereo not drawn),.,.,-,-,46,44,16
Fc1ccccc1CCNc1c2c(nc3ncnn13)CCCC2,-,-,-,-,-,.,.
COc1ccc(-c2nnc(SCC(=O)Nc3ccc(S(=O)(=O)Nc4nccs4)cc3)n2-c2ccc(OC)cc2)cc1,.,.,.,.,64,58,28
CCOC(=O)N1CCN(c2ncnc3c2[nH]c2ccc(F)cc23)CC1,-,-,-,-,-,.,.
Cc1ccc2nc(NC(=O)c3ccc(NS(=O)(=O)c4cccs4)cc3)sc2c1,-,-,-,-,43.4,60.6,22.6
CNc1ccccc1C(=O)OCC(=O)Nc1ccc2c(c1)OCO2,.,-,-,-,-,.,.
CCC(CC)C1C(C#N)=C(N)Oc2cc(C)oc(=O)c21 (stereo not drawn),-,-,-,-,-,.,.
O=C1NC(=S)S/C1=C\c1cc(Cl)cc(Cl)c1O,.,.,65,40,38,47,15
C=CCN(c1ccccc1)S(=O)(=O)c1cccc(C(=O)Nc2nnc(SCC)s2)c1,-,-,-,-,51.6,57.7,17.1
O=C(O)/C=C/c1ccc(S(=O)(=O)Nc2ccc(OCc3ccccc3)cc2)cc1,-,-,-,-,52,-,6.8
O=C(Nc1nnc(-c2ccc3c(c2)CCCC3)o1)c1c(F)cccc1F,-,-,-,-,-,.,.
O=C(CSc1nnc(-c2cccnc2)n1-c1ccc(Cl)cc1)Nc1ccc(S(=O)(=O)Nc2nccs2)cc1,.,.,.,.,59,63,22
Cc1noc(NS(=O)(=O)c2ccc(N/C=C\C(=O)c3ccc(F)cc3)cc2)c1C,-,-,-,-,36,43,7.9
COc1cc(OC)c(OC)cc1/C=C/C(=O)c1ccc(NS(=O)(=O)c2ccc(C)cc2)cc1,-,-,-,-,46,39,16
COC(=O)c1sc(NC(=O)c2ccc(Cn3cc(Cl)cn3)o2)c(C#N)c1C,-,-,-,-,48,42,13
O=C1C=CC(=O)c2c(O)c(CO)c(CO)c(O)c21,.,.,-,-,82.8,86.5,68.2
SMILES,NS3 helicase inh,core dimer inh,TAAR1 antagonist,TAAR1 ag,rCAG RNA binder,rCAG bind conf,DNA CAG counter
COc1cc2c(c(OC)c1OC)C1(CCCCC1)CC2NC(=O)c1ccncc1 (stereo not drawn),.,.,-,-,-,.,.
Cc1cc(C)n2nc(SCC(=O)Nc3ccc(O)cc3)nc2n1,-,-,-,-,-,.,.
Cc1onc(-c2ccccc2)c1C(=O)NCc1ccc2c(c1)OCO2,-,-,-,-,-,.,.
Cc1ccccc1OCC(=O)Nc1nc2ccccc2[nH]1,-,-,-,-,-,.,.
COC(=O)c1ccc(CSc2nc3scc(-c4cccs4)c3c(=O)[nH]2)o1,-,-,-,-,35,-,14
Cc1c(OCc2nn[nH]n2)ccc2c3c(c(=O)oc12)CCC(C)C3 (stereo not drawn),-,-,-,-,42,-,4.7
Cc1cccc(C(=O)OCC(=O)c2ccc3c(c2)NC(=O)CO3)c1,.,.,-,-,-,.,.
Cc1ccc(OCC(=O)Nc2cc(S(=O)(=O)N3CCCCC3)ccc2N2CCN(C)CC2)c(C)c1,.,-,-,-,-,.,.
COc1ccc(NC(=O)Nc2nnc(CC(=O)Nc3ccccc3)s2)cc1,-,-,-,-,42,-,15
COC(=O)c1cc(-c2ccc(OC)c(OC)c2)c(=O)n2c1CCC2,.,.,.,.,-,.,.
CCn1nc(NS(=O)(=O)c2ccc([N+](=O)[O-])cc2)c2cc3ccc(C)cc3nc21,-,-,-,-,53,37,9.6
CC1(C(=O)NS(=O)(=O)c2ccc3ccccc3c2)CCN1C(=O)Cc1ccc(-c2ccccc2)cc1 (stereo not drawn),.,.,-,-,81,77,36
O=C(Nc1ccc(S(=O)(=O)N2CCOCC2)cc1)c1cc(-c2cc(Cl)ccc2O)n[nH]1,-,-,56.0,-,45.9,49.9,21.0
COc1cccc(CNC(=O)CN2CCCc3ccccc32)c1OC,.,.,.,.,-,.,.
COc1ccc(NC(=O)C[C@H]2C(=O)N(CCc3ccccc3)C[C@@H]2c2ccc(OC)cc2)cc1,.,.,-,-,-,.,.
COCCCNC(=O)C[C@H]1C[C@@]2(C(=O)OC)C(=C[C@H](C(C)C)O[C@@H]2C2CC2)N(Cc2ccc3c(c2)OCO3)C1=O,.,.,.,.,-,.,.
O=S(=O)(NCCO)c1ccc2c(c1)Cc1cc(S(=O)(=O)NCCO)ccc1-2,-,-,-,-,-,.,.
Cc1cccc(OCC(=O)N/N=C/c2sc(=O)n(Cc3cccc(C(=O)O)c3)c2Cl)c1,-,-,-,-,35,37,10
CCOC(=O)Cc1nc(N2CCN(CCO)CC2)c2c(C)c(C(=O)OCC)sc2n1,.,.,.,.,-,.,.
CC(=O)c1ccc(NS(=O)(=O)c2ccc(C)cc2)cc1,-,-,-,-,-,.,.
O=C(NCCN1CCC(Cc2ccccc2)CC1)C1CCCN(S(=O)(=O)c2ccc(Br)s2)C1 (stereo not drawn),.,.,.,.,-,.,.
O=C(Cc1ccccc1)NC(Nc1ccccc1)C(Cl)(Cl)Cl (stereo not drawn),-,-,-,-,-,.,.
CC1CCC2(CCC(=O)N2CCCOC(=O)Nc2cccc(C(F)(F)F)c2)CC1 (stereo not drawn),.,.,.,.,-,.,.
